Measurements collected from several papers.
Each line is one published result; the experiments were not run side by side.
Target: Leukocyte tyrosine kinase receptor (LTK, Homo sapiens, UniProt P29376)

Compound | test | conditions | quantity | value
O=C(Nc1cnn(-c2csc(C(=O)NC3COC3)c2)c1)Nc1c(F)cccc1Cl | enzyme activity, inhibitor | 5 µM | remaining activity | 92.2%
Cc1ccc(C(=O)NCc2ccsc2)cc1C#Cc1cn(C(C)C)c2ncnc(N)c12 | enzyme activity, inhibitor | 1 µM | activity vs control | 95%
O=C(Nc1cnc(Oc2ccc(F)cc2)nc1)N1CCc2ncccc2[C@@H]1c1ccc(F)cc1 | cell-free assay, competition with immobilised ligand | 1 µM | remaining binding | 93%
Cc1cnc(NC2CCOCC2)nc1-n1cnc(C(=O)NC(CN)c2cc(F)cc(Cl)c2)c1 (stereo not shown) | enzyme activity, inhibitor, radiometric | 1 µM | remaining activity | 103%
COc1cc2nccc(Oc3ccc(NC(=O)c4c5n(n(-c6ccc(F)cc6)c4=O)CCCC5)cc3)c2cc1OC | enzyme activity, inhibitor | 0.1 µM | inhibition | -10%
Cc1ccc(NC(=O)c2ccc(C)c(C(F)(F)F)c2)cc1C#Cc1nn(C2CCC(O)CC2)c2ncnc(N)c12 (stereo not shown) | cell-free assay | 10 µM | remaining signal | 73%
COc1cc(Cl)c(C(=O)N[C@@H](CN[C@H]2CC[C@@H](N)CC2)Cc2ccc(C#N)cc2)cc1-c1ccc(CN[C@H](C)c2ccc(C)cc2)o1 | enzyme activity, inhibitor | 1 µM | remaining activity | 94%
Cc1ccc(C(=O)Nc2ccc(CN3CCN(C)CC3)c(C(F)(F)F)c2)cc1C#Cc1cnc2cccnn12 | cell-free assay | 23.5 nM | remaining signal | 82%
COCCOc1nc(-c2ccc(Cl)nc2)nc2c1CN(C(=O)c1ncn3ccccc13)CC2 | cell-free assay, competition with immobilised ligand | 0.1 µM | remaining binding | 100%
COc1cc2ncnc(Nc3ccc(Oc4ccccc4)c(C)c3C)c2cc1OC | enzyme activity, inhibitor | 1 µM | inhibition | -2%
Cc1noc([C@H]2C[C@@H](c3ccc(C(F)(F)F)cc3)CN(C(=O)N3CCS(=O)(=O)C3)C2)n1 | cell-free assay, competition with immobilised ligand | 1 µM | remaining binding | 100%
COc1cc2ncnc(Nc3ccc(Oc4ccccc4)cc3C)c2cc1OC | enzyme activity, inhibitor | 1 µM | inhibition | -5%
CC/C(=N\NC(=O)NCc1cccc(O)c1)c1ccc(O)c(C)c1O | enzyme activity, inhibitor | 0.1 µM | inhibition | -1.4%
CCCS(=O)(=O)Nc1ccc(F)c(C(=O)c2c[nH]c3ncc(-c4ccc(Cl)cc4)cc23)c1F | enzyme activity, inhibitor | 1 µM | inhibition | < 10%
Nc1ncnc2occ(-c3ccc(NC(=O)Nc4cc(C(F)(F)F)ccc4F)cc3)c12 | enzyme activity, inhibitor | 20 µM | remaining activity | 1.6%
Cc1cc(NC(=O)c2cccc3cc(-c4cccc5[nH]nc(N)c45)ccc23)ccc1F | enzyme activity, inhibitor | 0.1 µM | activity vs control | 96%
Cc1sc(C(=O)NC2COC2)cc1-n1cc(NC(=O)Nc2c(F)cccc2Cl)cn1 | enzyme activity, inhibitor | 10 µM | remaining activity | 114%
O=C(O)[C@H]1[C@H](Cn2nnc3ccccc3c2=O)CC[C@@H]1C(=O)c1ccc(OCCC2CCOCC2)cc1 | cell-free assay, competition with immobilised ligand | 1 µM | remaining binding | 100%
CC(C)(O)[C@H]1CC[C@H](Nc2ccc3ncc(-c4cccc(C(F)(F)F)c4)n3n2)CC1 | enzyme activity, inhibitor | 1 µM | remaining activity | 70.5%
